Here are results for four compounds from publication PMC3993885 (Journal of Natural Products, 2014).

The subject of one data set is HEK293 cell line. Put plainly: Cytotoxicity / survival in HEK293 cells, same conditions as the NF-κB assay. It is filed as cell-based, human.
Data set [1] relates to TNF-α-induced NF-κB activity. The format is cell-based, human. As to conditions: at 50 μM; TNF-α 2 ng/mL, 6 h.
A short description of data set [2]: Chemical stability of 2 monitored by 1H and 13C NMR. It is filed as physicochemical. The settings on record: in DMSO-d6 at room temperature (20 °C), after a month. Summed up: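 1D 1H and 13C spectra were recorded at 400 MHz or 500 MHz. Conversion was judged from a second set of NMR signals assigned to the C-8′ dehydration product.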
The test system of the next data set is dicotyledons. The settings on record: cited from earlier work.
The test system of a further data set is Xanthomonas oryzae. The settings on record: cited from earlier work.

As to “9′-deoxy-8′,8′-dihydroxyherbicidin B [Compound 2]”, in the data set on HEK293 cell line (% survival at a concentration of 50 μM), the NF-κB % survival is 45.1 ± 5.7%. For the same compound, the IC50 in the data set on HEK293 cell line (read-out: HEK293 cell line cytotoxicity IC50, same conditions as the NF-κB assay) stood at 13.7 ± 3.3 µM. Also, the NF-κB % inhibition in data set [1] came out at 96.2 ± 4.9%. In data set [2], the “conversion of 2 to 2a (dehydration at C-8′)” value is about 70%.

For `COC(=O)[C@H]1O[C@@H]2C[C@H]3O[C@@H](n4cnc5c(N)ncnc54)[C@H](OC)[C@H]3O[C@@]2(O)[C@@H](O)[C@@H]1O` [Compound 5, Herbicidin B], in the data set on dicotyledons, the herbicidal activity result was “herbicidal” and the toxicity toward dicotyledons result was “selectively toxic”. Besides, the “growth inhibition of Xanthomonas oryzae” value in the data set on Xanthomonas oryzae is recorded as “significantly inhibited the growth”.

As to `C/C=C(\CO)C(=O)O[C@H]1[C@H](O)[C@@H](C(=O)OC)O[C@@H]2C[C@H]3O[C@@H](n4cnc5c(N)ncnc54)[C@H](OC)[C@H]3O[C@]21O` [Compound 4, Herbicidin A], in the data set on dicotyledons, the herbicidal activity entry was “herbicidal” and the toxicity toward dicotyledons result is listed as “selectively toxic”. The “growth inhibition of Xanthomonas oryzae” value with Xanthomonas oryzae is recorded as “significantly inhibited the growth”.

On to aureonucleomycin [Compound 9], for which, in the data set with dicotyledons, the herbicidal activity entry is listed as “herbicidal” and the toxicity toward dicotyledons result was “selectively toxic”. For the same compound, in the data set on Xanthomonas oryzae, the “growth inhibition of Xanthomonas oryzae” value is recorded as “significantly inhibited the growth”.

For orientation: IC50 means the point on the concentration scale where inhibition reaches its midpoint.
